Here are results for 5 compounds from ChEMBL document CHEMBL4007456, “Heterocyclyl Tetracyclines. 1. 7-Trifluoromethyl-8-Pyrrolidinyltetracyclines: Potent, Broad Spectrum Antibacterial Agents with Enhanced Activity against Pseudomonas aeruginosa” (2017).

Common to all, as to assay type: functional
Assay [1] relates to Klebsiella pneumoniae. Kind of assay: Antibacterial activity against gram-negative Klebsiella pneumoniae KP153 harboring tet(A) by CLSI method. In short, it runs like this:
(§1)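 CLSI broth microdilution MIC in fresh cation-adjusted Mueller Hinton broth, supplemented with defibrinated horse blood where appropriate. Compounds serially diluted in sterile deionized water. Runs accepted when comparator antibiotics against ATCC quality-control strains fell within recommended ranges.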

The test system of assay [2] is Proteus mirabilis. Description: Antibacterial activity against gram-negative Proteus mirabilis PM122 by CLSI method. In short, it runs like this:
(§2)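 Defibrinated horse blood added where appropriate. Compounds serially diluted in sterile deionized water. Strains from ATCC unless otherwise noted. Runs accepted when comparator antibiotics fell within QC ranges for ATCC quality control strains.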

Assay [3] relates to Pseudomonas aeruginosa. Description: Antibacterial activity against gram-negative Pseudomonas aeruginosa PA169 by CLSI method. In short, it runs like this:
as §2

The test system of assay [4] is Acinetobacter baumannii. Kind of assay: Antibacterial activity against gram-negative Acinetobacter baumannii AB250 by CLSI method. In short, it runs like this:
(§3)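 Broth microdilution MIC per CLSI in cation-adjusted Mueller Hinton broth, prepared fresh and held at 4 °C. Defibrinated horse blood added where appropriate. Compounds serially diluted in sterile deionized water. Strains from ATCC unless otherwise noted. Runs accepted when comparator antibiotics fell within QC ranges for ATCC quality control strains.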

Assay [5] has as its system Stenotrophomonas maltophilia. Description: Antibacterial activity against gram-negative Stenotrophomonas maltophilia SM256 by CLSI method. The gist of the method: as §3
In assay [6] the test system is Burkholderia cenocepacia. Description: Antibacterial activity against gram-negative Burkholderia cenocepacia BC240 by CLSI method. In short, it runs like this:
as §2

In assay [7] the test system is Staphylococcus aureus. Description: Antibacterial activity against gram-positive Staphylococcus aureus SA101 by CLSI method. The gist of the method: as §3
Assay [8] deals with Staphylococcus aureus. Description: Antibacterial activity against gram-positive Staphylococcus aureus SA161 harboring tet(M) by CLSI method. The gist of the method: as §1
In assay [9] the test system is Staphylococcus aureus. Kind of assay: Antibacterial activity against gram-positive Staphylococcus aureus SA158 harboring tet(K) by CLSI method. The gist of the method:
as §1

Assay [10] concerns Enterococcus faecalis. Kind of assay: Antibacterial activity against gram-positive Enterococcus faecalis EF159 harboring tet(M) by CLSI method. In short, it runs like this: as §1
The test system of assay [11] is Streptococcus pneumoniae. Description: Antibacterial activity against gram-positive Streptococcus pneumoniae SP160 harboring tet(M) by CLSI method. The gist of the method:
as §1

The subject of assay [12] is Streptococcus pneumoniae. Kind of assay: Antibacterial activity against gram-positive Streptococcus pneumoniae SP193 by CLSI method. In short, it runs like this: as §3
Assay [13] deals with Escherichia coli. Kind of assay: Antibacterial activity against gram-negative Escherichia coli EC107 by CLSI method. The gist of the method: as §3
For assay [14], the system named is Escherichia coli. Kind of assay: Antibacterial activity against gram-negative Escherichia coli EC155 harboring tet(A) by CLSI method. In short, it runs like this: as §1
For assay [15], the system named is Enterococcus faecalis. Description: Antibacterial activity against gram-positive Enterococcus faecalis EFs327 harboring tet(M) by CLSI method. The gist of the method:
as §1

Assay [16] has as its system Enterococcus faecium. Kind of assay: Antibacterial activity against gram-positive Enterococcus faecium EFm404 harboring tet(M) by CLSI method. In short, it runs like this:
as §1

The subject of assay [17] is Klebsiella pneumoniae. Description: Antibacterial activity against gram-negative Klebsiella pneumoniae KP457 harboring blacTX-M-15 extended spectrum beta-lactamase gene by CLSI method. In short, it runs like this:
as §1

The test system of assay [18] is Proteus mirabilis. Description: Antibacterial activity against gram-negative Proteus mirabilis PM385 by CLSI method. In short, it runs like this: as §3
Assay [19] deals with Pseudomonas aeruginosa. Kind of assay: Antibacterial activity against gram-negative Pseudomonas aeruginosa PA555 by CLSI method. In short, it runs like this: as §3
Assay [20] has as its system Enterobacter cloacae. Description: Antibacterial activity against gram-negative Enterobacter cloacae EC1603 harboring tet(A) by CLSI method. The gist of the method: as §1

≈ marks a conversion by molar mass, not a printed value. Some results are limits rather than exact numbers.

For `CN(C)[C@@H]1C(O)=C(C(N)=O)C(=O)[C@@]2(O)C(O)=C3C(=O)c4c(O)cc(-c5cccnc5)c(Cl)c4C[C@H]3C[C@@H]12`, the MIC in assay [1] was greater than 32 µg/mL; in assay [2] it was 16 µg/mL (≈ 30.4 µM); in [3], greater than 32 µg/mL; in [4], greater than 32 µg/mL; in [5], 2 µg/mL (≈ 3.8 µM); in assay [6], 8 µg/mL (≈ 15.2 µM). The minimal inhibitory concentration (MIC) in assay [7] was determined as 0.125 µg/mL (≈ 0.238 µM); in [8] it was 1 µg/mL (≈ 1.9 µM); in assay [9], 0.125 µg/mL (≈ 0.238 µM); in assay [10], 1 µg/mL (≈ 1.9 µM); in assay [11] it was 8 µg/mL (≈ 15.2 µM); in [12], 0.25 µg/mL (≈ 0.475 µM). The minimal inhibitory concentration (MIC) is 2 µg/mL (≈ 3.8 µM) in assay [13] and greater than 32 µg/mL in [14].
`CN(C)[C@@H]1C(O)=C(C(N)=O)C(=O)[C@@]2(O)C(O)=C3C(=O)c4c(O)cc(C5CCCN5)c(OC(F)(F)F)c4C[C@H]3C[C@@H]12` (some centres undefined): the minimum inhibitory concentration (MIC) was 2 µg/mL (≈ 3.52 µM) in assay [4]; 2 µg/mL (≈ 3.52 µM) in assay [5]; 8 µg/mL (≈ 14.1 µM) in assay [6]; 1 µg/mL (≈ 1.76 µM) in assay [15]; 0.125 µg/mL (≈ 0.22 µM) in assay [16]; 0.25 µg/mL (≈ 0.441 µM) in assay [17]. Besides, the MIC in [18] is 1 µg/mL (≈ 1.76 µM); in assay [19], 8 µg/mL (≈ 14.1 µM); in assay [20], 16 µg/mL (≈ 28.2 µM); in assay [7], 0.125 µg/mL (≈ 0.22 µM); in [8], 2 µg/mL (≈ 3.52 µM); in [9], no more than 0.0156 µg/mL. Besides, the MIC in assay [11] was no more than 0.0156 µg/mL; in assay [13], no more than 0.0156 µg/mL; in assay [14], 8 µg/mL (≈ 14.1 µM).
As for `CC1CCC(c2cc(O)c3c(c2C(F)(F)F)C[C@H]2C[C@H]4[C@H](N(C)C)C(O)=C(C(N)=O)C(=O)[C@@]4(O)C(O)=C2C3=O)N1` (some centres undefined), the MIC in assay [4] was determined as 0.5 µg/mL (≈ 0.884 µM); in assay [5], 0.25 µg/mL (≈ 0.442 µM); in assay [6] it was 4 µg/mL (≈ 7.07 µM); in assay [15], 1 µg/mL (≈ 1.77 µM); in assay [16], 0.25 µg/mL (≈ 0.442 µM); in assay [17] it was 0.25 µg/mL (≈ 0.442 µM). Also, the MIC was 0.5 µg/mL (≈ 0.884 µM) in assay [18]; 8 µg/mL (≈ 14.1 µM) in [19]; 8 µg/mL (≈ 14.1 µM) in assay [20]; 0.125 µg/mL (≈ 0.221 µM) in assay [7]; 1 µg/mL (≈ 1.77 µM) in assay [8]; no more than 0.0156 µg/mL in assay [9]. Also, the MIC in [11] was no more than 0.0156 µg/mL; in [13], no more than 0.0156 µg/mL; in [14] it was 0.5 µg/mL (≈ 0.884 µM).
For `CN(C)[C@@H]1C(O)=C(C(N)=O)C(=O)[C@@]2(O)C(O)=C3C(=O)c4c(O)cc([C@@H]5CCCN5)cc4C[C@H]3C[C@@H]12`, the minimum inhibitory concentration (MIC) is greater than 32 µg/mL in [4]; 32 µg/mL (≈ 66.2 µM) in assay [5]; greater than 32 µg/mL in assay [6]; greater than 32 µg/mL in assay [15]; 16 µg/mL (≈ 33.1 µM) in assay [16]; 0.5 µg/mL (≈ 1.03 µM) in assay [17]. The MIC in [18] was 0.25 µg/mL (≈ 0.517 µM); in [19], 16 µg/mL (≈ 33.1 µM); in assay [20] it was 4 µg/mL (≈ 8.27 µM); in [7], 4 µg/mL (≈ 8.27 µM); in assay [8] it was greater than 32 µg/mL; in assay [9], 0.5 µg/mL (≈ 1.03 µM). Moreover, the values for the MIC in assay [11], in assay [13] and in assay [14] were 8 µg/mL (≈ 16.5 µM), 0.25 µg/mL (≈ 0.517 µM) and 4 µg/mL (≈ 8.27 µM), respectively.
For the compound `CN(C)[C@@H]1C(O)=C(C(N)=O)C(=O)[C@@]2(O)C(O)=C3C(=O)c4c(O)cc([C@@H]5CCCN5CC5CC5)c(C(F)(F)F)c4C[C@H]3C[C@@H]12`, the minimal inhibitory concentration (MIC) in [4] came to 4 µg/mL (≈ 6.6 µM); in assay [5], 4 µg/mL (≈ 6.6 µM); in assay [6] it was 16 µg/mL (≈ 26.4 µM); in assay [15], 1 µg/mL (≈ 1.65 µM); in assay [16], 1 µg/mL (≈ 1.65 µM); in assay [17] it was 16 µg/mL (≈ 26.4 µM). In addition, the MIC was 8 µg/mL (≈ 13.2 µM) in assay [18]; greater than 32 µg/mL in [19]; 32 µg/mL (≈ 52.8 µM) in [20]; 0.5 µg/mL (≈ 0.826 µM) in assay [7]; 1 µg/mL (≈ 1.65 µM) in [8]; 0.125 µg/mL (≈ 0.206 µM) in assay [9]. For the same compound, the results for the MIC in assay [11], in assay [13] and in [14] were 0.0312 µg/mL (≈ 0.0515 µM), 1 µg/mL (≈ 1.65 µM) and 2 µg/mL (≈ 3.3 µM), respectively.

The MIC is the least concentration at which growth counts as inhibited.
